Screens as filed in PubChem.
Rows were chosen to be rich in hits. Some 2.6% of all compounds tested hit in one or more screens of this group.
OXTR potentiator – human OXTR potentiation; 0.061% of 320,000 active; CHO-OTR cells, Fluo-8 calcium fluorescence, potentiator mode; 0% = oxytocin EC15, 100% = EC100; activation, % at 3 µM; P30559;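 active = activation above that plate's cutoff, the mean activation of tested compounds plus 3 SD, cut at about 6.6% in these data, passing the limit was not always enough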
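System: human OTR in CHO cells / Also added: sub-maximal oxytocin, roughly EC15 / Control set: EC15 oxytocin low, 75 nM oxytocin high / Schedule: 6 min compound pre-incubation at room temperature, 100 s kinetic read / Compound: single-point 3.0 µM / Replication: singlicate / Technique: Fluo-8 calcium dye fluorescence / Read-out basis: % activation of max/min ratio relative to oxytocin controls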
V1R ag counter – activates human V1a receptor in oxytocin agonist counter-screen; P37288; CHO-V1R cells, Fluo-8 calcium fluorescence, agonist mode; 0% DMSO, 100% 3 nM vasopressin; activation, % at 3 µM; 0.25% of 320,000 active;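 active = activation above the mean activation of all tested compounds plus 3 SD, per screening run, cut at about 20% in these data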;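 note: signal is peak over basal fluorescence ratio across a 100 second FLIPR read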
Target sequence (P37288 whole entry, looked up): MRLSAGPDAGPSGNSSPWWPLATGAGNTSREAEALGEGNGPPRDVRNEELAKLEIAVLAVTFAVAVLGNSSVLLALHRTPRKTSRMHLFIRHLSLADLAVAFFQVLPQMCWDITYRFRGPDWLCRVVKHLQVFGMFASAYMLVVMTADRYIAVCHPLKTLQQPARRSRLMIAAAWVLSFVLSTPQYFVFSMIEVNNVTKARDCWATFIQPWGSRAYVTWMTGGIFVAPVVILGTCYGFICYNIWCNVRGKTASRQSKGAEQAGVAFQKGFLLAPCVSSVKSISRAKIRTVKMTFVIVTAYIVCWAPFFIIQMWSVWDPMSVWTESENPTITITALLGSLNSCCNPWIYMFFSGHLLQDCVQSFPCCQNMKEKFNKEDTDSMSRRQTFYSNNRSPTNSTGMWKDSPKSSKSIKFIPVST
CHO parental Ca – signal in parental CHO cells, OX1R antagonist counter-screen. parental CHO-K1, ATP-induced calcium, Fluo-8 fluorescence. inhibition, % at 5.6 µM. 0.63% of 330,000 active. AID 463079;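 active = inhibition above that plate's mean sample inhibition plus 3 SD, cut at about 26% in these data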
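Measured by: calcium-sensitive Fluo-8 fluorescence / Test system: CHO parental line / Controls: ATP-challenged DMSO wells low, unchallenged DMSO wells high / Measure: % inhibition / Compound: single nominal dose of 5.6 µM per compound / Replicates: single well per compound, no replicates / Reagent: ATP as calcium-mobilizing challenge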
OX1R antag-1 – antagonists of human orexin 1 receptor (OX1R) | O43613 | OX1R-expressing cells, FRET antagonist read-out | inhibition, % at 6.6 µM | 1.8% of 330,000 active; in the data active = inhibition mostly above about 38%, no sharp cut-off; inactive = mostly below about 40%
OXTR ag – agonists of human oxytocin receptor; P30559; CHO-OTR cells, Fluo-8 calcium fluorescence; normalized: DMSO 0%, oxytocin 100%; activation, % at 3 µM; 0.32% of 320,000 active; AID 2435;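 active = activation above the mean of all tested compounds plus 3 SD, cutoff set per screening run, cut at about 20% in these data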;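 note: peak over basal fluorescence ratio from a 100 s FLIPR kinetic read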
OX1R antag-2 – antagonists of human orexin 1 receptor | O43613 | CHO/OX1R cells, Fluo-8 calcium fluorescence, orexin A | inhibition, % at 5 µM | 0.43% of 330,000 active | AID 434989;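 active = inhibition above its plate's threshold, mean inhibition of all tested compounds on the plate plus 3 SD, cut at about 37% in these data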
A number is an active result; i = inactive; nt = no result shown.

SMILES	OXTR potentiator	V1R ag counter	CHO parental Ca	OX1R antag-1	OXTR ag	OX1R antag-2
CCOC(=O)C1=C(COC(=O)CCc2ccccc2)NC(=O)NC1C (centres undefined)	i	i	i	i	i	i
CCC1CCCCN1C(=O)COC(=O)COc1ccc(Br)cc1 (centres undefined)	i	i	i	i	i	i
O=C1OCCN1C(=O)[C@H]1[C@H](c2ccc([N+](=O)[O-])cc2)C(c2ccc(F)cc2)=NN1c1ccc(Br)cc1	nt	nt	i	i	nt	i
COc1cccc2sc3cc(NCc4ccc(C)o4)ccc3c(=O)c12	i	i	i	i	i	i
Cc1ccc(C(=O)CSc2cnc3ccccc3n2)cc1C	i	i	i	66	i	i
O=S1(=O)N[C@@H](Cc2ccccc2)COc2cc(Br)ccc21	nt	nt	i	i	nt	i
COc1cccc(-c2cc(C(=O)Nc3cccc(O)c3)no2)c1	i	i	i	71	i	i
COc1ccccc1CNC(=O)CN1C(=O)NC2(CCCCCC2)C1=O	i	i	i	i	i	i
NC(=O)c1ccc(SCC(=O)OCC(=O)N2CCCCC2)c([N+](=O)[O-])c1	i	i	i	63	i	i
O=C(CSc1nncs1)Nc1nccs1	i	i	i	i	i	i
O=[N+]([O-])c1cc(S(=O)(=O)N2CCCC2)ccc1NCCCN1CCOCC1	i	i	i	51	i	i
NS(=O)(=O)c1ccc(N/N=C/c2ccccn2)c([N+](=O)[O-])c1	i	i	i	45.6	i	i
Cc1ccc(NC(=O)C2CCCN(S(=O)(=O)c3cccc4cccnc34)C2)cc1 (centres undefined)	i	i	i	i	i	i
CCOC(=O)c1c(NC(=O)CSc2nnc(-c3c[nH]c4ccccc34)n2CCOC)sc2c1CCCC2	i	i	i	41	i	i
COc1ccc(-c2cn3cc(C(=O)NN)ccc3n2)cc1	i	i	54	i	i	57
CN(C)S(=O)(=O)c1ccc2c(c1)Cc1cc(S(=O)(=O)N(C)C)ccc1-2	i	i	i	i	i	i
CN(C(=O)c1ccc(NC(=O)Cc2ccc([N+](=O)[O-])cc2)cc1)C1CC1	i	29.8	i	i	38.4	i
O=C1c2ccccc2C(=O)C1c1ccnc2ccccc12	i	i	i	69	i	i
O=C(CSc1cccs1)Nc1ccc2ccccc2c1	i	i	i	41	i	i
CCSc1nnc(NC(=O)NC(CC)(C(F)(F)F)C(F)(F)F)s1	i	i	79	i	i	66
Cc1ccc(-c2noc(CSc3nnc(-c4ccncc4)n3-c3ccc(C)cc3)n2)cc1	i	i	i	i	i	i
CN(C)CCN1C(=O)C(=O)/C(=C(/O)c2ccc(S(=O)(=O)N3CCOCC3)cc2)C1c1ccc(F)cc1 (centres undefined)	i	i	i	i	i	i
Cc1nc2ccc(NC(=O)c3ccc(Cl)c(S(=O)(=O)N(C)c4ccccc4)c3)cc2s1	i	i	41.5	i	i	i
S=C(NCc1ccccc1)NCc1ccc(CNC(=S)NCc2ccccc2)cc1	i	i	48	i	i	i
CC1Cc2ccccc2N1C(=O)C1CCCN(S(=O)(=O)c2cccc3cccnc23)C1 (centres undefined)	i	i	i	58	i	i
SMILES	OXTR potentiator	V1R ag counter	CHO parental Ca	OX1R antag-1	OXTR ag	OX1R antag-2
COCCn1c(SCC(=O)Nc2ccc3c(c2)OCCO3)nnc1-c1c[nH]c2ccccc12	i	i	i	50	i	i
O=S(=O)(NCc1cc(-c2ccc(Cl)cc2)no1)c1ccccc1	i	i	i	i	i	i
Cc1ccc2cc3c(N)c(C(=O)N4CCOCC4)sc3nc2c1	i	i	i	i	i	i
Cc1ccc2nc3ccc(N4CCCC4)nn3c(=O)c2c1	i	i	i	77.7	i	i
CC1CN(S(=O)(=O)c2cc(C(=O)N(CCc3ccccc3)Cc3ccccc3)ccc2Cl)CC(C)O1 (centres undefined)	i	i	i	i	i	i
CCC1(CC)C(=O)C2=C3C1[C@H](C(=O)OC)C=C(C(=O)OC)C[C@H]3[C@H]1C(=O)N(CC(=O)OC)C(=O)[C@H]1[C@H]2C (some centres undefined)	i	i	i	i	i	i
